# Measurements published in ChEMBL document CHEMBL4689842, “EUbOPEN Chemogenomics Library wave 1” (2021).
# System: U2OS
# Assay: Multiplex assay against U2OS
# Assay type: toxicity, cell-based
# Conditions: human
# How it was run: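 Live cells carried four stains from seeding: Hoechst33342, BioTracker Green Microtubule Cytoskeleton Dye, MitoTracker Red and Annexin V Alexa Fluor 680. They were imaged on a CQ1 microscope at 37°C and 5% CO2 after compound addition. Using CellPathfinder machine-learning gating, cells were split into Hoechst high-intensity objects or normal cells, normal cells into healthy, pyknosed or fragmented nuclei, and pyknosed cells into mitotic or apoptotic; tubulin, mitochondrial-mass and membrane-permeability phenotypes are per cents of healthy-nucleus cells.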
# [1] = 12 h, 1 µM, compound concentration 1 uM, replicate 1
# [2] = 12 h, 1 µM, compound concentration 1 uM, replicate 2
# [3] = 12 h, 10 µM, compound concentration 10 uM, replicate 1
# [4] = 12 h, 10 µM, compound concentration 10 uM, replicate 2
# [5] = 24 h, 1 µM, compound concentration 1 uM, replicate 1
# [6] = 24 h, 1 µM, compound concentration 1 uM, replicate 2
# [7] = 24 h, 10 µM, compound concentration 10 uM, replicate 1
# [8] = 24 h, 10 µM, compound concentration 10 uM, replicate 2
# [9] = 48 h, 1 µM, compound concentration 1 uM, replicate 1
# [10] = 48 h, 1 µM, compound concentration 1 uM, replicate 2
# [11] = 48 h, 10 µM, compound concentration 10 uM, replicate 1
# [12] = 48 h, 10 µM, compound concentration 10 uM, replicate 2
compound,measurement,setting,value
Cn1cc(-c2[nH]c3cc(NC(=O)[C@H](N)C4CCCCC4)cc4c3c2C=NNC4=O)cn1,Population Apoptotic (%),[1],44%
same,Population Fragmented Nuclei (%),[1],11%
same,Population Healthy Nuclei (%),[1],76%
same,Population Hoechst High Intensity Objects (%),[1],3%
same,Population Membrane Permeable-Phenotype (%),[1],6%
same,Population Mitochondria Different-Phenotype (%),[1],4%
same,Population Mitotic Cells (%),[1],55%
same,Population Normal (%),[1],96%
same,Population Pyknosed Nuclei (%),[1],11%
same,Population Tubulin-Different-Phenotype (%),[1],16%
same,Total Cell Count,[1],123
same,Population Apoptotic (%),[2],33%
same,Population Fragmented Nuclei (%),[2],13%
same,Population Healthy Nuclei (%),[2],72%
same,Population Membrane Permeable-Phenotype (%),[2],4%
same,Population Mitochondria Different-Phenotype (%),[2],7%
same,Population Mitotic Cells (%),[2],66%
same,Population Pyknosed Nuclei (%),[2],13%
same,Population Tubulin-Different-Phenotype (%),[2],12%
same,Total Cell Count,[2],51
same,Population Apoptotic (%),[3],47%
same,Population Fragmented Nuclei (%),[3],14%
same,Population Healthy Nuclei (%),[3],60%
same,Population Hoechst High Intensity Objects (%),[3],6%
same,Population Membrane Permeable-Phenotype (%),[3],7%
same,Population Mitochondria Different-Phenotype (%),[3],34%
same,Population Mitotic Cells (%),[3],52%
same,Population Normal (%),[3],93%
same,Population Pyknosed Nuclei (%),[3],25%
same,Population Tubulin-Different-Phenotype (%),[3],28%
same,Total Cell Count,[3],247
same,Population Apoptotic (%),[4],69%
same,Population Fragmented Nuclei (%),[4],37%
same,Population Healthy Nuclei (%),[4],42%
same,Population Hoechst High Intensity Objects (%),[4],9%
same,Population Membrane Permeable-Phenotype (%),[4],21%
same,Population Mitochondria Different-Phenotype (%),[4],53%
same,Population Mitotic Cells (%),[4],30%
same,Population Normal (%),[4],90%
same,Population Pyknosed Nuclei (%),[4],19%
same,Population Tubulin-Different-Phenotype (%),[4],57%
same,Total Cell Count,[4],91
same,Population Apoptotic (%),[5],46%
same,Population Fragmented Nuclei (%),[5],9%
same,Population Healthy Nuclei (%),[5],80%
same,Population Membrane Permeable-Phenotype (%),[5],5%
same,Population Mitochondria Different-Phenotype (%),[5],3%
same,Population Mitotic Cells (%),[5],53%
same,Population Pyknosed Nuclei (%),[5],9%
same,Population Tubulin-Different-Phenotype (%),[5],14%
same,Total Cell Count,[5],121
same,Population Apoptotic (%),[6],43%
same,Population Fragmented Nuclei (%),[6],13%
same,Population Healthy Nuclei (%),[6],70%
same,Population Hoechst High Intensity Objects (%),[6],3%
same,Population Membrane Permeable-Phenotype (%),[6],9%
same,Population Mitochondria Different-Phenotype (%),[6],6%
same,Population Mitotic Cells (%),[6],56%
same,Population Normal (%),[6],96%
same,Population Pyknosed Nuclei (%),[6],15%
same,Population Tubulin-Different-Phenotype (%),[6],15%
same,Total Cell Count,[6],52
same,Population Apoptotic (%),[7],67%
same,Population Fragmented Nuclei (%),[7],17%
same,Population Healthy Nuclei (%),[7],43%
same,Population Hoechst High Intensity Objects (%),[7],8%
same,Population Membrane Permeable-Phenotype (%),[7],10%
same,Population Mitochondria Different-Phenotype (%),[7],16%
same,Population Mitotic Cells (%),[7],32%
same,Population Normal (%),[7],91%
same,Population Pyknosed Nuclei (%),[7],39%
same,Population Tubulin-Different-Phenotype (%),[7],19%
same,Total Cell Count,[7],293
same,Population Apoptotic (%),[8],86%
same,Population Fragmented Nuclei (%),[8],34%
same,Population Healthy Nuclei (%),[8],29%
same,Population Hoechst High Intensity Objects (%),[8],16%
same,Population Membrane Permeable-Phenotype (%),[8],44%
same,Population Mitochondria Different-Phenotype (%),[8],61%
same,Population Mitotic Cells (%),[8],13%
same,Population Normal (%),[8],83%
same,Population Pyknosed Nuclei (%),[8],36%
same,Population Tubulin-Different-Phenotype (%),[8],55%
same,Total Cell Count,[8],106
same,Population Apoptotic (%),[9],45%
same,Population Fragmented Nuclei (%),[9],7%
same,Population Healthy Nuclei (%),[9],81%
same,Population Hoechst High Intensity Objects (%),[9],3%
same,Population Membrane Permeable-Phenotype (%),[9],2%
same,Population Mitochondria Different-Phenotype (%),[9],3%
same,Population Mitotic Cells (%),[9],54%
same,Population Normal (%),[9],96%
same,Population Pyknosed Nuclei (%),[9],10%
same,Population Tubulin-Different-Phenotype (%),[9],17%
same,Total Cell Count,[9],124
same,Population Apoptotic (%),[10],42%
same,Population Fragmented Nuclei (%),[10],15%
same,Population Healthy Nuclei (%),[10],55%
same,Population Hoechst High Intensity Objects (%),[10],5%
same,Population Membrane Permeable-Phenotype (%),[10],16%
same,Population Mitochondria Different-Phenotype (%),[10],18%
same,Population Mitotic Cells (%),[10],57%
same,Population Normal (%),[10],94%
same,Population Pyknosed Nuclei (%),[10],28%
same,Population Tubulin-Different-Phenotype (%),[10],24%
same,Total Cell Count,[10],56
same,Population Apoptotic (%),[11],83%
same,Population Fragmented Nuclei (%),[11],20%
same,Population Healthy Nuclei (%),[11],31%
same,Population Hoechst High Intensity Objects (%),[11],13%
same,Population Membrane Permeable-Phenotype (%),[11],13%
same,Population Mitochondria Different-Phenotype (%),[11],20%
same,Population Mitotic Cells (%),[11],16%
same,Population Normal (%),[11],86%
same,Population Pyknosed Nuclei (%),[11],48%
same,Population Tubulin-Different-Phenotype (%),[11],21%
same,Total Cell Count,[11],395
same,Population Apoptotic (%),[12],100%
same,Population Fragmented Nuclei (%),[12],40%
same,Population Hoechst High Intensity Objects (%),[12],20%
same,Population Membrane Permeable-Phenotype (%),[12],66%
same,Population Mitochondria Different-Phenotype (%),[12],61%
same,Population Mitotic Cells (%),[12],0%
same,Population Normal (%),[12],79%
same,Population Pyknosed Nuclei (%),[12],28%
same,Population Tubulin-Different-Phenotype (%),[12],77%
same,Total Cell Count,[12],103
